Data reported in ChEMBL document CHEMBL1287651, “Synthesis and in vitro antibacterial activity of fluoroquinolone derivatives containing 3-(N'-alkoxycarbamimidoyl)-4-(alkoxyimino) pyrrolidines” (2010).
Converted amounts (≈) assume the structure as drawn.

Legend:
Format in all cases: functional
Staphylococcus aureus [1] = assay: Antibacterial activity against methicillin-sensitive Staphylococcus aureus 08-2 after 18 to 24 hrs by twofold serial dilution method
How it was run: (§1)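 Standard twofold serial agar dilution method on agar media for MIC determination. Screened against representative Gram-positive and Gram-negative strains. Levofloxacin and GMFX served as control drugs.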

Escherichia coli [2] = assay: Antibacterial activity against Escherichia coli 08-22 after 18 to 24 hrs by twofold serial dilution method
How it was run: (§2)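 MIC determined by the standard twofold serial dilution method on agar media, screening against Gram-positive and Gram-negative strains. Levofloxacin and gemifloxacin were run alongside as reference drugs.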

Enterococcus faecalis [3] = assay: Antibacterial activity against Enterococcus faecalis 08-12 after 18 to 24 hrs by twofold serial dilution method; how it was run: as §2
[4] = test system: Staphylococcus epidermidis; assay: Antibacterial activity against methicillin-sensitive Staphylococcus epidermidis 09-6 after 18 to 24 hrs by twofold serial dilution method; how it was run: as §1
Escherichia coli [5] = assay: Antibacterial activity against Escherichia coli 08-21 after 18 to 24 hrs by twofold serial dilution method; how it was run: as §2
Pseudomonas aeruginosa [6] = assay: Antibacterial activity against Pseudomonas aeruginosa 09-35 after 18 to 24 hrs by twofold serial dilution method; how it was run: as §2
Pseudomonas aeruginosa [7] = assay: Antibacterial activity against Pseudomonas aeruginosa 09-34 after 18 to 24 hrs by twofold serial dilution method; how it was run: as §2
Enterococcus faecalis [8] = assay: Antibacterial activity against Enterococcus faecalis 08-10 after 18 to 24 hrs by twofold serial dilution method; how it was run: as §2
Enterococcus faecium [9] = assay: Antibacterial activity against Enterococcus faecium 08-2 after 18 to 24 hrs by twofold serial dilution method; how it was run: as §2
Pseudomonas aeruginosa [10] = assay: Antibacterial activity against Pseudomonas aeruginosa 09-33 after 18 to 24 hrs by twofold serial dilution method; how it was run: as §2
[11] = test system: Staphylococcus epidermidis; assay: Antibacterial activity against methicillin-resistant Staphylococcus epidermidis 09-2 after 18 to 24 hrs by twofold serial dilution method; how it was run: as §1
Pseudomonas aeruginosa [12] = assay: Antibacterial activity against Pseudomonas aeruginosa 09-32 after 18 to 24 hrs by twofold serial dilution method; how it was run: as §2
Escherichia coli [13] = assay: Antibacterial activity against Escherichia coli ATCC 25922 after 18 to 24 hrs by twofold serial dilution method; how it was run: as §2
Staphylococcus aureus [14] = assay: Antibacterial activity against Staphylococcus aureus ATCC […] after 18 to 24 hrs by twofold serial dilution method; how it was run: as §2
Streptococcus pneumoniae [15] = assay: Antibacterial activity against Streptococcus pneumoniae 08-4 after 18 to 24 hrs by twofold serial dilution method; how it was run: as §2
Klebsiella pneumoniae [16] = assay: Antibacterial activity against Klebsiella pneumoniae 09-23 after 18 to 24 hrs by twofold serial dilution method; how it was run: as §2
[17] = test system: Staphylococcus epidermidis; assay: Antibacterial activity against methicillin-sensitive Staphylococcus epidermidis 09-3 after 18 to 24 hrs by twofold serial dilution method; how it was run: as §1
Klebsiella pneumoniae [18] = assay: Antibacterial activity against Klebsiella pneumoniae 09-21 after 18 to 24 hrs by twofold serial dilution method; how it was run: as §2
Pseudomonas aeruginosa [19] = assay: Antibacterial activity against Pseudomonas aeruginosa ATCC 27853 after 18 to 24 hrs by twofold serial dilution method; how it was run: as §2
[20] = test system: Staphylococcus epidermidis; assay: Antibacterial activity against methicillin-resistant Staphylococcus epidermidis 09-4 after 18 to 24 hrs by twofold serial dilution method; how it was run: as §1
Enterococcus faecium [21] = assay: Antibacterial activity against Enterococcus faecium 08-7 after 18 to 24 hrs by twofold serial dilution method; how it was run: as §2
[22] = test system: Staphylococcus epidermidis; assay: Antibacterial activity against methicillin-resistant Staphylococcus epidermidis 09-3 after 18 to 24 hrs by twofold serial dilution method; how it was run: as §1
Staphylococcus aureus [23] = assay: Antibacterial activity against methicillin-resistant Staphylococcus aureus 08-1 after 18 to 24 hrs by twofold serial dilution method; how it was run: as §1
Streptococcus pneumoniae [24] = assay: Antibacterial activity against Streptococcus pneumoniae 08-2 after 18 to 24 hrs by twofold serial dilution method; how it was run: as §2
Klebsiella pneumoniae [25] = assay: Antibacterial activity against Klebsiella pneumoniae 09-22 after 18 to 24 hrs by twofold serial dilution method; how it was run: as §2

Structure (SMILES) | MIC (Staphylococcus aureus [1]) [µg/mL] | MIC (Escherichia coli [2]) [µg/mL] | MIC (Enterococcus faecalis [3]) [µg/mL] | MIC [4] [µg/mL] | MIC (Escherichia coli [5]) [µg/mL] | MIC (Pseudomonas aeruginosa [6]) [µg/mL] | MIC (Pseudomonas aeruginosa [7]) [µg/mL] | MIC (Enterococcus faecalis [8]) [µg/mL] | MIC (Enterococcus faecium [9]) [µg/mL] | MIC (Pseudomonas aeruginosa [10]) [µg/mL] | MIC [11] [µg/mL] | MIC (Pseudomonas aeruginosa [12]) [µg/mL] | MIC (Escherichia coli [13]) [µg/mL] | MIC (Staphylococcus aureus [14]) [µg/mL] | MIC (Streptococcus pneumoniae [15]) [µg/mL] | MIC (Klebsiella pneumoniae [16]) [µg/mL] | MIC [17] [µg/mL] | MIC (Klebsiella pneumoniae [18]) [µg/mL] | MIC (Pseudomonas aeruginosa [19]) [µg/mL] | MIC [20] [µg/mL] | also measured
CO/N=C1\CN(c2c(F)cc3c(=O)c(C(=O)O)cn(C4CC4)c3c2OC)CC1/C(N)=N\O (stereo not given) | 0.25 (≈ 0.559 µM) | > 128 | > 128 | 0.25 (≈ 0.559 µM) | > 128 | 32 (≈ 71.5 µM) | > 128 | > 128 | > 128 | > 128 | 0.5 (≈ 1.12 µM) | 32 (≈ 71.5 µM) | > 128 | 0.25 (≈ 0.559 µM) | 4 (≈ 8.94 µM) | > 128 | 0.25 (≈ 0.559 µM) | > 128 | 16 (≈ 35.8 µM) | 0.25 (≈ 0.559 µM) | MIC (Enterococcus faecium [21]): > 128 µg/mL; MIC [22]: 0.25 µg/mL (≈ 0.559 µM); MIC (Staphylococcus aureus [23]): 0.25 µg/mL (≈ 0.559 µM); MIC (Streptococcus pneumoniae [24]): 4 µg/mL (≈ 8.94 µM); MIC (Klebsiella pneumoniae [25]): 1 µg/mL (≈ 2.24 µM)
CCO/N=C1\CN(c2c(F)cc3c(=O)c(C(=O)O)cn(C4CC4)c3c2OC)CC1/C(N)=N\O (stereo not given) | 0.25 (≈ 0.542 µM) | > 128 | > 128 | 0.25 (≈ 0.542 µM) | > 128 | 64 (≈ 139 µM) | > 128 | > 128 | > 128 | > 128 | 0.5 (≈ 1.08 µM) | 64 (≈ 139 µM) | 128 (≈ 277 µM) | 0.25 (≈ 0.542 µM) | 1 (≈ 2.17 µM) | > 128 | 0.25 (≈ 0.542 µM) | > 128 | 32 (≈ 69.3 µM) | 0.5 (≈ 1.08 µM) | MIC (Enterococcus faecium [21]): > 128 µg/mL; MIC [22]: 0.25 µg/mL (≈ 0.542 µM); MIC (Staphylococcus aureus [23]): 0.25 µg/mL (≈ 0.542 µM); MIC (Streptococcus pneumoniae [24]): 1 µg/mL (≈ 2.17 µM); MIC (Klebsiella pneumoniae [25]): 4 µg/mL (≈ 8.67 µM)
CO/N=C1\CN(c2c(F)cc3c(=O)c(C(=O)O)cn(C4CC4)c3c2OC)CC1/C(N)=N\OC (stereo not given) | 0.125 (≈ 0.271 µM) | > 128 | > 128 | 0.25 (≈ 0.542 µM) | > 128 | 128 (≈ 277 µM) | > 128 | > 128 | > 128 | > 128 | 0.25 (≈ 0.542 µM) | 128 (≈ 277 µM) | 128 (≈ 277 µM) | 0.125 (≈ 0.271 µM) | 0.25 (≈ 0.542 µM) | > 128 | 0.125 (≈ 0.271 µM) | > 128 | 64 (≈ 139 µM) | 0.25 (≈ 0.542 µM) | MIC (Enterococcus faecium [21]): > 128 µg/mL; MIC [22]: 0.25 µg/mL (≈ 0.542 µM); MIC (Staphylococcus aureus [23]): 0.25 µg/mL (≈ 0.542 µM); MIC (Streptococcus pneumoniae [24]): 8 µg/mL (≈ 17.3 µM); MIC (Klebsiella pneumoniae [25]): 2 µg/mL (≈ 4.33 µM)
CCO/N=C1\CN(c2c(F)cc3c(=O)c(C(=O)O)cn(C4CC4)c3c2OC)CC1/C(N)=N\OC (stereo not given) | 0.25 (≈ 0.526 µM) | > 128 | 0.5 (≈ 1.05 µM) | 0.25 (≈ 0.526 µM) | > 128 | > 128 | > 128 | 0.25 (≈ 0.526 µM) | > 128 | > 128 | 0.5 (≈ 1.05 µM) | > 128 | > 128 | 0.5 (≈ 1.05 µM) | 4 (≈ 8.41 µM) | > 128 | 0.25 (≈ 0.526 µM) | > 128 | > 128 | 0.125 (≈ 0.263 µM) | MIC (Enterococcus faecium [21]): > 128 µg/mL; MIC [22]: 0.125 µg/mL (≈ 0.263 µM); MIC (Staphylococcus aureus [23]): 0.25 µg/mL (≈ 0.526 µM); MIC (Streptococcus pneumoniae [24]): 4 µg/mL (≈ 8.41 µM); MIC (Klebsiella pneumoniae [25]): 4 µg/mL (≈ 8.41 µM)
